The text below walks through data of ChEMBL document CHEMBL4325897, “Discovery, synthesis of novel fusidic acid derivatives possessed amino-terminal groups at the 3-hydroxyl position with anticancer activity” (Eur J Med Chem, 2019).

Assay [1] concerns HeLa. The assay can be described thus: Cytotoxicity against human HeLa cells assessed as cell viability at 5 uM after 72 hrs by MTT assay relative to control. The class given is functional. The settings on record: read-out: Activity. Summed up:
(§1)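 Cells grown in DMEM with 10% heat-inactivated FCS and penicillin/streptomycin at 37 °C, 5% CO2, and used in log phase. Seeded in 96-well plates and exposed to compounds at 5 μM and 1.5 μM for 72 h. MTT added, formazan dissolved in DMSO, OD read at 570 nm, and survival rate calculated. Average of at least three independent experiments.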
(In general: Formazan colour is commonly taken as a measure of viable cells.)

In assay [2] the test system is HeLa. The assay can be described thus: Cytotoxicity against human HeLa cells assessed as cell viability at 1.5 uM after 72 hrs by MTT assay relative to control. The class given is functional. The settings on record: read-out: Activity. Summed up: as §1
The nature of assay [3]: Cytotoxicity against human KBV cells assessed as cell viability at 5 uM after 72 hrs by MTT assay relative to control. In kind it is functional. The settings on record: read-out: Activity. The essentials:
as §1

A short description of assay [4]: Cytotoxicity against human KBV cells assessed as cell viability at 1.5 uM after 72 hrs by MTT assay relative to control. The settings on record: read-out: Activity. In kind it is functional. The essentials: as §1
Assay [5] has as its system U-87 MG. The assay can be described thus: Cytotoxicity against human U87 cells assessed as cell viability at 5 uM after 72 hrs by MTT assay relative to control. The class given is functional, U-87MG ATCC. The settings on record: read-out: Activity. The essentials:
as §1

Assay [6] has as its system U-87 MG. The assay can be described thus: Cytotoxicity against human U87 cells assessed as cell viability at 1.5 uM after 72 hrs by MTT assay relative to control. Particulars: read-out: Activity. In kind it is functional, U-87MG ATCC. The essentials: as §1
For assay [7], the system named is MKN-45. The assay can be described thus: Cytotoxicity against human MKN45 cells assessed as cell viability at 5 uM after 72 hrs by MTT assay relative to control. The class given is functional. The settings on record: MKN-45, 72 h, read-out: Activity. Summed up: as §1
In assay [8] the test system is MKN-45. The experiment in a line: Cytotoxicity against human MKN45 cells assessed as cell viability at 1.5 uM after 72 hrs by MTT assay relative to control. In kind it is functional. The settings on record: MKN-45, 72 h, read-out: Activity. Summed up: as §1

On to `CC(=O)O[C@H]1C[C@@]2(C)[C@@H](C[C@@H](O)[C@H]3[C@@]4(C)CC[C@@H](OC(=O)CCC(=O)N5CCN(C)CC5)[C@@H](C)[C@@H]4CC[C@@]32C)/C1=C(\CCC=C(C)C)C(=O)OCc1ccccc1`, for which the viability at 5 µM was determined as 47% in the assay with HeLa [1], 71% in assay [3], 88% with U-87 MG [5] and 75% with MKN-45 [7]. For the same molecule, the viability at 1.5 µM was 70% in the assay with HeLa [2], 82% in assay [4], 87% in the assay on U-87 MG [6] and 81% with MKN-45 [8].
For `CC(=O)O[C@H]1C[C@@]2(C)[C@@H](C[C@@H](O)[C@H]3[C@@]4(C)CC[C@@H](OC(=O)CCCCCCCCCCN)[C@@H](C)[C@@H]4CC[C@@]32C)/C1=C(\CCC=C(C)C)C(=O)OCc1ccccc1`, the viability at 5 µM with HeLa [1] worked out at 19%; in assay [3], 9%; with U-87 MG [5], 10%; in the assay on MKN-45 [7], 5%. Further, the viability at 1.5 µM was found to be 100% in the assay on HeLa [2], 93% in assay [4], 49% in the assay on U-87 MG [6] and 96% with MKN-45 [8].
On to `CC(=O)O[C@H]1C[C@@]2(C)[C@@H](C[C@@H](O)[C@H]3[C@@]4(C)CC[C@@H](OC(=O)C(C)N)[C@@H](C)[C@@H]4CC[C@@]32C)/C1=C(\CCC=C(C)C)C(=O)OCc1ccccc1` (stereo partly specified), for which the viability at 5 µM with HeLa [1] worked out at 23%; in assay [3], 15%; with U-87 MG [5], 33%; with MKN-45 [7] it was 91%. The viability at 1.5 µM turned out to be 102% in the assay on HeLa [2], 95% in assay [4], 95% with U-87 MG [6] and 96% in the assay with MKN-45 [8].
Consider `CC(=O)O[C@H]1C[C@@]2(C)[C@@H](C[C@@H](O)[C@H]3[C@@]4(C)CC[C@@H](OC(=O)CCCCCCCN)[C@@H](C)[C@@H]4CC[C@@]32C)/C1=C(\CCC=C(C)C)C(=O)OCc1ccccc1`, for which the viability at 5 µM came to 19% in the assay on HeLa [1], 11% in assay [3], 10% in the assay with U-87 MG [5] and 4% with MKN-45 [7]. For the same molecule, the viability at 1.5 µM in the assay on HeLa [2] was determined as 99%; in assay [4] it was 83%; in the assay on U-87 MG [6], 116%; in the assay on MKN-45 [8], 16%.
As to `CC(=O)O[C@H]1C[C@@]2(C)[C@@H](C[C@@H](O)[C@H]3[C@@]4(C)CC[C@@H](OC(=O)c5nccnc5C(=O)O)[C@@H](C)[C@@H]4CC[C@@]32C)/C1=C(\CCC=C(C)C)C(=O)OCc1ccccc1`, the viability at 5 µM with HeLa [1] is 69%; in assay [3] it was 108%; with U-87 MG [5], 90%; with MKN-45 [7], 87%. Further, the viability at 1.5 µM in the assay with HeLa [2] stood at 76%; in assay [4], 86%; in the assay on U-87 MG [6], 88%; in the assay with MKN-45 [8], 95%.
On to `CC(=O)O[C@H]1C[C@@]2(C)[C@@H](C[C@@H](O)[C@H]3[C@@]4(C)CC[C@@H](OC(=O)CCCN)[C@@H](C)[C@@H]4CC[C@@]32C)/C1=C(\CCC=C(C)C)C(=O)OCc1ccccc1`, for which the viability at 5 µM in the assay with HeLa [1] was determined as 23%; in assay [3] it was 13%; in the assay on U-87 MG [5], 9%; with MKN-45 [7], 6%. The viability at 1.5 µM was determined as 101% with HeLa [2], 98% in assay [4], 10% with U-87 MG [6] and 90% with MKN-45 [8].
For `CC(=O)O[C@H]1C[C@@]2(C)[C@@H](C[C@@H](O)[C@H]3[C@@]4(C)CC[C@@H](OC(=O)CCC(=O)N5CCOCC5)[C@@H](C)[C@@H]4CC[C@@]32C)/C1=C(\CCC=C(C)C)C(=O)OCc1ccccc1`, the viability at 5 µM came to 64% in the assay on HeLa [1], 66% in assay [3], 93% in the assay on U-87 MG [5] and 78% with MKN-45 [7]. For the same molecule, the viability at 1.5 µM in the assay with HeLa [2] was determined as 76%; in assay [4] it was 78%; with U-87 MG [6], 91%; with MKN-45 [8], 82%.
In the case of `CC(=O)O[C@H]1C[C@@]2(C)[C@@H](C[C@@H](O)[C@H]3[C@@]4(C)CC[C@@H](OC(=O)C(N)CC(C)C)[C@@H](C)[C@@H]4CC[C@@]32C)/C1=C(\CCC=C(C)C)C(=O)OCc1ccccc1` (stereo partly specified), the viability at 5 µM in the assay with HeLa [1] was 22%; in assay [3] it was 83%; with U-87 MG [5], 111%; with MKN-45 [7] it was 92%. For the same molecule, the viability at 1.5 µM in the assay with HeLa [2] is 99%; in assay [4], 96%; in the assay with U-87 MG [6] it was 106%; in the assay with MKN-45 [8] it was 95%.
For the molecule `CC(=O)O[C@H]1C[C@@]2(C)[C@@H](C[C@@H](O)[C@H]3[C@@]4(C)CC[C@@H](OC(=O)c5ccccc5C(=O)n5cccn5)[C@@H](C)[C@@H]4CC[C@@]32C)/C1=C(\CCC=C(C)C)C(=O)OCc1ccccc1`, the viability at 5 µM in the assay with HeLa [1] worked out at 82%; in assay [3], 79%; in the assay on U-87 MG [5], 87%; in the assay with MKN-45 [7], 96%. For the same molecule, the viability at 1.5 µM with HeLa [2] was found to be 90%; in assay [4], 85%; in the assay on U-87 MG [6], 90%; in the assay on MKN-45 [8] it was 101%.
For `CC(=O)O[C@H]1C[C@@]2(C)[C@@H](C[C@@H](O)[C@H]3[C@@]4(C)CC[C@@H](OC(=O)CCC(=O)n5cccn5)[C@@H](C)[C@@H]4CC[C@@]32C)/C1=C(\CCC=C(C)C)C(=O)OCc1ccccc1`, the viability at 5 µM in the assay on HeLa [1] is 71%; in assay [3], 80%; in the assay on U-87 MG [5], 83%; in the assay on MKN-45 [7], 83%. In addition, the viability at 1.5 µM was found to be 75% in the assay with HeLa [2], 77% in assay [4], 87% in the assay with U-87 MG [6] and 88% with MKN-45 [8].
On to `CC(=O)O[C@H]1C[C@@]2(C)[C@@H](C[C@@H](O)[C@H]3[C@@]4(C)CC[C@@H](OC(=O)c5ccccc5C(=O)N5CCN(C)CC5)[C@@H](C)[C@@H]4CC[C@@]32C)/C1=C(\CCC=C(C)C)C(=O)OCc1ccccc1`, for which the viability at 5 µM was 73% in the assay on HeLa [1], 75% in assay [3], 77% with U-87 MG [5] and 99% with MKN-45 [7]. The viability at 1.5 µM is 83% in the assay with HeLa [2], 89% in assay [4], 86% in the assay on U-87 MG [6] and 104% with MKN-45 [8].
Regarding `CC(=O)O[C@H]1C[C@@]2(C)[C@@H](C[C@@H](O)[C@H]3[C@@]4(C)CC[C@@H](OC(=O)[C@@H](N)CCCCN)[C@@H](C)[C@@H]4CC[C@@]32C)/C1=C(\CCC=C(C)C)C(=O)OCc1ccccc1`, the viability at 5 µM is 8% in the assay on HeLa [1], 18% in assay [3], 9% in the assay on U-87 MG [5] and 8% in the assay with MKN-45 [7]. Also, the viability at 1.5 µM turned out to be 101% with HeLa [2], 99% in assay [4], 105% in the assay with U-87 MG [6] and 91% in the assay with MKN-45 [8].
